Measured values: ChEMBL document CHEMBL2407056, “3-(Oxazolo[4,5-b]pyridin-2-yl)anilides as a novel class of potent inhibitors for the kinetoplastid Trypanosoma brucei, the causative agent for human African trypanosomiasis” (Eur J Med Chem, 2013)
In brackets after ≈: the same amount, converted by molar mass.

What was measured:
[1] = tested on: Trypanosoma brucei brucei; experiment: Antitrypanosomal activity against Trypanosoma brucei brucei 427 bloodstream form after 48 hrs by Alamar blue assay; assay type: functional, organism-based; settings: Trypanosoma brucei, 427, 48 h
How it was run: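 Bloodstream parasites in 384-well plates, 24 h preincubation at 37 °C/5% CO2. DMSO dilutions diluted 1:21 in DMEM and added to give final 41.67 to 0.0004 µM; 48 h incubation. 70% Alamar Blue in HMI-9 + 10% FCS added, 2 h at 37 °C then 22 h at room temperature; read at ex 535/em 590 nm.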

[2] = Selectivity index, ratio of IC50 for HEK293 cells to IC50 for Trypanosoma brucei brucei 427 bloodstream form; assay type: toxicity, cell-based; settings: human, read-out: Ratio IC50
How it was run: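 HEK293 cells (55 µL of 72,727 cells/mL in DMEM + 10% FCS) in 384-well plates, 24 h at 37 °C/5% CO2. Drug diluted 1:21 from DMSO, final 83.34 to 0.0004 µM, 48 h. […] SI relative to T. b. brucei.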

[3] = Kinetic solubility of the compound in phosphate buffer at pH 6.5 by nephelometry; assay type: physicochemical; settings: read-out: Kinetic_solubility
How it was run: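 DMSO stocks spiked into pH 6.5 phosphate buffer or 0.01 M HCl (about pH 2.0), final DMSO 1% (v/v). Solubility range determined by nephelometry.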

[4] = Half life in human liver microsomes at 1 uM by LC-MS analysis; assay type: ADME, Microsome
How it was run: (§1)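 Compound at 1 µM final (1 in 500 dilution of stock) incubated at 37 °C with human liver microsomes in 0.1 M phosphate buffer pH 7.4, 0.4 mg/mL protein. First-order depletion rate from exponential decay fit used to derive in vitro CLint and half-life; predicted hepatic extraction ratio from scaled CLint with liver blood flow 20.7 mL/min/kg.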

[5] = Kinetic solubility of the compound in phosphate buffer at pH 2 by nephelometry; assay type: physicochemical; settings: read-out: Kinetic_solubility
[6] = Partition coefficient, log D of the compound at pH 7.4 by HPLC analysis; assay type: physicochemical; settings: octanol/water
How it was run: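 Chromatographic gradient HPLC: mobile phase 50 mM ammonium acetate pH 7.4 (or ammonium formate pH 3.0) with an acetonitrile gradient of 0–100% over 10 min; UV detection at 220 and 254 nm.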

[7] = Intrinsic clearance in human liver microsomes at 1 uM after 60 mins by LC-MS analysis; assay type: ADME, Microsome; settings: read-out: CLH; how it was run: as §1
[8] = tested on: Trypanosoma cruzi; experiment: Antitrypanosomal activity against Trypanosoma cruzi Tulahuen C2C4 amastigotes infected in rat L6 cells after 96 hrs by beta-galactosidase reporter gene assay; assay type: functional, organism-based; settings: Tulahuen C2C4, L6, 96 h
How it was run: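 L-6 cells (2000/well, RPMI 1640 + 10% FBS, 2 mM L-glutamine) infected after 24 h with 5000 LacZ-expressing trypomastigotes. At 48 h the medium was replaced with eleven 3-fold drug dilutions (100 to 0.002 µg/mL). After 96 h, CPRG/Nonidet substrate added, colour read at 540 nm after 2–6 h. IC50 by linear regression from sigmoidal curves; benznidazole control.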

[9] = tested on: Leishmania donovani; experiment: Antimicrobial activity against Leishmania donovani MHOM/ET/67/L82 amastigote form after 70 hrs by Alamar blue assay; assay type: functional, organism-based; settings: MHOM/ET/67/L82, 70 h
How it was run: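 Axenic amastigotes grown at 37 °C in SM medium pH 5.4 with 10% heat-inactivated FBS, 5% CO2; 10⁵ parasites per well exposed to eleven 3-fold dilutions (100 to 0.002 µg/mL) for 70 h. Alamar Blue (resazurin) added for 2–4 h, fluorescence read at ex 536/em 588 nm. IC50 by linear regression from sigmoidal curves; miltefosine control.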

[10] = tested on: L6; experiment: Cytotoxicity against rat L6 cells after 70 hrs by Alamar blue assay; assay type: cell-based; settings: L6, 70 h
How it was run: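 4000 L-6 cells per well in RPMI 1640 with L-glutamine and 10% FBS. Eleven 3-fold dilutions from 100 to 0.002 µg/mL for 70 h; Alamar Blue 2 h, fluorescence at ex 536/em 588 nm. IC50 by linear regression from sigmoidal curves; podophyllotoxin control.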

[11] = tested on: Plasmodium falciparum; experiment: Antimicrobial activity against Plasmodium falciparum NF54 infected in human RBC after 48 hrs by [3H]hypoxanthine incorporation assay; assay type: functional, organism-based
How it was run: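 Erythrocytic stage, drug-sensitive strain, in hypoxanthine-free RPMI 1640 with HEPES, NaHCO3, neomycin, Albumax, human A+ red cells at 2.5% haematocrit, 0.3% parasitaemia. Eleven 3-fold dilutions from 100 to 0.002 µg/mL; 37 °C, 4% CO2/3% O2/93% N2. ³H-hypoxanthine added at 48 h, further 24 h, then harvested and scintillation-counted. IC50 by linear regression; chloroquine control.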

[12] = tested on: Leishmania donovani; experiment: Antimicrobial activity against Leishmania donovani amastigote form infected in mouse peritoneal macrophage after 96 hrs by Giemsa staining method; assay type: functional, organism-based
How it was run: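 Mouse peritoneal macrophages (4×10⁴/well, RPMI 1640 + 10% heat-inactivated FBS) infected after 24 h with 1.2×10⁵ axenic amastigotes; free parasites removed at 4 h, drug dilutions added next day. After 96 h, methanol fixation and 10% Giemsa staining; infected and non-infected macrophages counted, % reduction in parasite burden vs controls, IC50 by linear regression; miltefosine control.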

[13] = tested on: Trypanosoma brucei rhodesiense; experiment: Antitrypanosomal activity against Trypanosoma brucei rhodesiense STIB 900 bloodstream form after 70 hrs by Alamar blue assay; assay type: functional, organism-based; settings: STIB 900, 70 h
How it was run: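 Bloodstream forms (4×10³/well) in MEM with 25 mM HEPES, extra glucose, non-essential amino acids, 0.2 mM 2-mercaptoethanol, 1 mM pyruvate and 15% heat-inactivated horse serum. Eleven 3-fold dilutions from 100 to 0.002 µg/mL, 70 h at 37 °C/5% CO2; Alamar Blue 2 h, fluorescence at ex 536/em 588 nm; IC50 by linear regression; melarsoprol control. SI relative to L6 cells.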

Structure (SMILES)	IC50 [1] [µM]	selectivity ratio [2]	further results
COc1ccc(-c2nc3ncccc3o2)cc1NC(=O)c1ccco1	1.1	74	–
O=C(Nc1cc(-c2nc3ncccc3o2)ccc1Cl)c1ccco1	> 10	–	–
Cc1ccc(NC(=O)c2ccco2)cc1-c1nc2ncccc2o1	0.94	> 88	–
Cc1ccc(NC(=O)c2occc2C)cc1-c1nc2ncccc2o1	0.57	145	solubility kinetic [3]: < 1.6 µg/mL; half-life at 1 µM [4]: 8 min; solubility kinetic [5]: 1.6 µg/mL (≈ 4.8 µM); logD [6]: 3.3; microsomal CLint at 1 µM [7]: 228 µL/min/mg
O=C(Nc1ccc(F)c(-c2nc3ncccc3o2)c1)c1cnco1	2	43	solubility kinetic [3]: 6.3 µg/mL (≈ 19.4 µM); half-life at 1 µM [4]: 124 min; solubility kinetic [5]: 6.3 µg/mL (≈ 19.4 µM); logD [6]: 1.7; microsomal CLint at 1 µM [7]: 14 µL/min/mg
COc1ccc(-c2cnc3nc(-c4cccc(NC(=O)c5ccco5)c4)oc3c2)cc1	0.63	130	–
O=C(Nc1ccc(Cl)c(-c2nc3ccccc3o2)c1)c1ccco1	> 10	–	–
CN(C(=O)c1ccoc1)c1ccc(Cl)c(-c2nc3ncccc3o2)c1	> 10	–	–
CN(C(=O)c1ccccc1)c1ccc(Cl)c(-c2nc3ncccc3o2)c1	> 10	–	–
O=C(Nc1ccc(Cl)c(-c2nc3ncccc3o2)c1)c1c[nH]cn1	> 10	–	–

Further lines, with some results ahead:

IC50 [1] [µM]	Structure (SMILES)	selectivity ratio [2]	further results
0.34	O=C(Nc1cccc(-c2nc3ncccc3o2)c1)c1ccco1	> 245	–
6.2	Cc1ccc(-c2nc3ncccc3o2)cc1NC(=O)c1ccco1	13	–
> 10	Cc1ccc(NC(=O)c2cnco2)cc1-c1nc2ncccc2o1	–	–
0.31	Cc1ccc(NC(=O)c2ccoc2)cc1-c1nc2ncccc2o1	103	solubility kinetic [3]: 6.3 µg/mL (≈ 19.7 µM); half-life at 1 µM [4]: 10 min; solubility kinetic [5]: 12.5 µg/mL (≈ 39.1 µM); logD [6]: 2.7; microsomal CLint at 1 µM [7]: 176 µL/min/mg
2.6	Cc1ccc(NC(=O)c2cscn2)cc1-c1nc2ncccc2o1	32	–
0.29	O=C(Nc1ccc(F)c(-c2nc3ncccc3o2)c1)c1ccco1	290	–
0.1	Cc1ccoc1C(=O)Nc1ccc(F)c(-c2nc3ncccc3o2)c1	840	solubility kinetic [3]: 1.6 µg/mL (≈ 4.74 µM); half-life at 1 µM [4]: 9 min; solubility kinetic [5]: 1.6 µg/mL (≈ 4.74 µM); logD [6]: 2.9; microsomal CLint at 1 µM [7]: 202 µL/min/mg
0.12	O=C(Nc1ccc(F)c(-c2nc3ncccc3o2)c1)c1ccoc1	680	solubility kinetic [3]: 6.3 µg/mL (≈ 19.5 µM); half-life at 1 µM [4]: 11 min; solubility kinetic [5]: 12.5 µg/mL (≈ 38.7 µM); logD [6]: 2.4; microsomal CLint at 1 µM [7]: 154 µL/min/mg
0.76	O=C(Nc1ccc(F)c(-c2nc3ncccc3o2)c1)c1cscn1	110	solubility kinetic [3]: 3.1 µg/mL (≈ 9.11 µM); half-life at 1 µM [4]: 36 min; solubility kinetic [5]: 3.1 µg/mL (≈ 9.11 µM); logD [6]: 2.3; microsomal CLint at 1 µM [7]: 48 µL/min/mg
0.12	O=C(Nc1cccc(-c2nc3ncc(-c4ccccc4)cc3o2)c1)c1ccco1	84	–
0.55	O=C(Nc1cccc(-c2nc3ncc(-c4ccc(Cl)cc4)cc3o2)c1)c1ccco1	150	–
0.78	O=C(Nc1cccc(-c2nc3ncccc3[nH]2)c1)c1ccco1	54	–
1	O=C(Nc1cccc(-c2nc3ncccc3[nH]2)c1)c1ccoc1	39	–
> 10	O=C(Nc1ccc(Cl)c(-c2nc3ncccc3o2)c1)c1cc2ccccc2o1	–	–
1.5	O=C(Nc1ccc(Cl)c(-c2nc3ncccc3o2)c1)c1ccccc1	54	IC50 [8]: 2.9 µM; IC50 [9]: 6.1 µM; IC50 [10]: 51 µM; IC50 [11]: 6.9 µM; IC50 [12]: 37 µM; IC50 [13]: 4.2 µM
